Experiments:
Assay type in all cases: functional, cell-based
KB = assay: Cytotoxicity against human KB cells after 72 hrs by SRB assay
Method in brief: (§1)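 Cells seeded at 3–5 × 10^3 per well in RPMI-1640 with 10% FBS holding various sample concentrations. Exposure 72 h. Attached cells fixed with cold 50% trichloroacetic acid for 30 min, then stained with 0.04% SRB for 30 min. Bound dye solubilized in 10 mM Tris-base, absorbance read at 515 nm. Three or more experiments; IC50 given as mean with standard deviation.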

MCF7 = assay: Cytotoxicity against human MCF7 cells after 72 hrs by SRB assay; settings: MCF7, 72 h; method in brief: as §1
[1] = Cytotoxicity against human KBVIN cells after 72 hrs by SRB assay; method in brief: as §1
MDA-MB-231 = assay: Cytotoxicity against human MDA-MB-231 cells after 72 hrs by SRB assay; settings: MDA-MB-231, 72 h; method in brief: as §1
A549 = assay: Cytotoxicity against human A549 cells after 72 hrs by SRB assay; settings: A549, 72 h; method in brief: as §1

Molecule `CCc1c2c(nc3ccc(F)cc13)-c1cc3c(c(=O)n1C2)COC(=O)[C@]3(O)CC` has an IC50 (KB) of 69.6 nM, an IC50 (MCF7) of 76.9 nM and an IC50 [1] of 67 nM. For the same molecule, the IC50 (MDA-MB-231) was 319 nM and the IC50 (A549) was 9.91 nM.
For `CCc1c2c(nc3ccc(F)cc13)-c1cc3c(c(=O)n1C2)COC(=O)[C@@]3(CC)OC(=O)CN/C(Cc1ccc(OC)cc1)=N/S(=O)(=O)c1ccc(C)cc1`, the IC50 (KB) was 47 nM, the IC50 (MCF7) was 80.8 nM and the IC50 [1] was 99.2 nM. It also gave an IC50 (MDA-MB-231) of 238 nM and an IC50 (A549) of 8.72 nM.
`CC[C@@]1(O)C(=O)OCc2c1cc1n(c2=O)Cc2cc3cc(F)ccc3nc2-1` gave an IC50 (KB) of 185 nM, an IC50 (MCF7) of 431 nM and an IC50 [1] of 2950 nM. The IC50 (MDA-MB-231) was 579 nM and the IC50 (A549) was 58.6 nM.
Work on `CC[C@@]1(OC(=O)CN/C(Cc2ccc(OC)cc2)=N/S(=O)(=O)c2ccc(C)cc2)C(=O)OCc2c1cc1n(c2=O)Cc2cc3cc(F)ccc3nc2-1` yielded an IC50 (KB) of 280 nM, an IC50 (MCF7) of 649 nM and an IC50 [1] of 497 nM. It also gave an IC50 (MDA-MB-231) of 601 nM and an IC50 (A549) of 62.2 nM.
With `CCc1c2c(nc3ccc(OC(=O)N4CCC(N5CCCCC5)CC4)cc13)-c1cc3c(c(=O)n1C2)COC(=O)[C@]3(O)CC` [IRINOTECAN] the IC50 (KB) was 7990 nM, the IC50 [1] was > 20000 nM and the IC50 (MDA-MB-231) was 15600 nM.
`CC[C@@]1(O)C(=O)OCc2c1cc1n(c2=O)Cc2cc3c(CN(C)C)c(O)ccc3nc2-1` [TOPOTECAN] showed an IC50 (KB) of 102 nM, an IC50 (MCF7) of 666 nM and an IC50 (MDA-MB-231) of 773 nM. The IC50 (A549) was 112 nM.
